Reference: ChEMBL document CHEMBL4308887, “Synthesis and biological evaluation of clovamide analogues with catechol functionality as potent Parkinson's disease agents in vitro and in vivo” (Bioorg Med Chem Lett, 2019)
Activity calls are given as the source filed them. The rule behind the calls is not given here.

Key:
[1] = Volume of distribution at steady state in Sprague-Dawley rat at 25 mg/kg, po by LC-MS/MS analysis; assay type: ADME, organism-based; conditions: in vivo
How it was run: (§1)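 Male Sprague–Dawley rats (n = 3) dosed i.v. 5 mg/kg (5% DMSO, 2% F68, 93% saline) or p.o. 25 mg/kg (0.5% methylcellulose, 1% Tween 80). Orbital blood at 0.083–24 h (12 points). Plasma concentration–time profiles gave Cl, Vdss, AUC, T1/2, Tmax, Cmax, MRT and absolute F.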

SH-SY5Y [2] = assay: Neuroprotection against H2O2-induced toxicity in human SH-SY5Y cells assessed as LDH release at 1 uM preincubated for 6 hrs followed by H2O2 addition and measured after 24 hrs (reference value: 339.93 +/- 3.66 U/L); assay type: functional
Mus musculus [3] = assay: Anti-parkinson's activity in MPTP-induced C57Bl/6 mouse model of Parkinson's disease assessed as increase in SOD activity in substantia nigra administered intragastrically pretreated for 10 days followed by MPTP challenge measured 10 days post MPTP addition by xanthine oxidase method; assay type: functional, organism-based
How it was run: (§2)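 Striatum and SNpc from MPTP-treated mice dosed orally with 1 at 10 or 20 mg/kg. MDA level and SOD activity measured. Mean ± S.D., n = 6 mice/group.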

SH-SY5Y [4] = assay: Protection against H2O2-induced oxidative stress in human SH-SY5Y cells assessed as increase in SOD activity preincubated for 6 hrs followed by H2O2 addition and measured after 24 hrs by xanthine oxidase method; assay type: functional, cell-based
How it was run: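 Cellular SOD activity (units) and MDA content (μmol/g) measured in SH-SY5Y after pretreatment (1, 10 μM) and 600 μM H₂O₂. Mean ± S.E.M. of three independent experiments.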

[5] = Activation of PI3K/Akt/mTOR signaling in human SH-SY5Y cells assessed as increase in AKT phosphorylation after 5 to 360 mins by Western blot analysis; assay type: cell-based
How it was run: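 SH-SY5Y cells, unstimulated, exposed to 1 for 5, 15, 30, 60, 120, 240 or 360 min. Phospho-AKT and phospho-mTOR measured by western blot, reported as p-AKT/t-AKT and p-mTOR/t-mTOR ratios after densitometry. Mean ± S.E.M. of three independent experiments.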

SH-SY5Y [6] = assay: Protection against H2O2-induced apoptosis in human SH-SY5Y cells assessed as early apoptotic cells at 1 uM preincubated for 6 hrs followed by H2O2 addition and measured after 24 hrs by Annexin V-FITC/propidium iodide staining based flow cytometry (reference value: 6.6%); assay type: functional
SH-SY5Y [7] = assay: Protection against H2O2-induced apoptosis in human SH-SY5Y cells assessed as viable cells at 10 uM preincubated for 6 hrs followed by H2O2 addition and measured after 24 hrs by Annexin V-FITC/propidium iodide staining based flow cytometry (reference value: 12.4%); assay type: functional; conditions: read-out: Activity
SH-SY5Y [8] = assay: Protection against H2O2-induced morphological changes in human SH-SY5Y cells at 1 to 10 uM preincubated for 6 hrs followed by H2O2 addition and measured after 24 hrs by inverted microscopic analysis; assay type: functional, cell-based
How it was run: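 Cell morphology under inverted microscope after pretreatment and 600 μM H₂O₂; DMSO below 0.1%.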

SH-SY5Y [9] = assay: Protection against H2O2-induced oxidative stress in human SH-SY5Y cells assessed as reduction in reactive oxygen species level preincubated for 6 hrs followed by H2O2 addition and measured after 24 hrs by DHE dye based inverted microscopic analysis; assay type: functional, cell-based
SH-SY5Y [10] = assay: Protection against H2O2-induced apoptosis in human SH-SY5Y cells assessed as late apoptotic cells at 10 uM preincubated for 6 hrs followed by H2O2 addition and measured after 24 hrs by Annexin V-FITC/propidium iodide staining based flow cytometry (reference value: 77.5%); assay type: functional
SH-SY5Y [11] = assay: Induction of apoptosis in non-stimulated human SH-SY5Y cells assessed as necrotic cells at 10 uM measured after 6 hrs by Annexin V-FITC/propidium iodide staining based flow cytometry (reference value: 0.6%); assay type: cell-based
Mus musculus [12] = assay: Anti-parkinson's activity in MPTP-induced C57Bl/6 mouse model of Parkinson's disease assessed as decrease in ratio of Bax/Bcl2 expression in substantia nigra at 10 to 20 mg/kg, ig pretreated for 10 days followed by MPTP challenge measured 10 days post MPTP addition by Western blot analysis; assay type: functional, organism-based
How it was run: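 Substantia nigra from MPTP mice. Bax, Bcl-2 and cleaved caspase-3 measured by western blot, with Bcl-2/Bax ratio by densitometry. Mean ± S.D., n = 6 mice/group.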

[13] = Oral bioavailability in Sprague-Dawley rat at 25 mg/kg by LC-MS/MS analysis; assay type: ADME, organism-based; conditions: in vivo; how it was run: as §1
[14] = Half life in Sprague-Dawley rat at 5 mg/kg, iv by LC-MS/MS analysis; assay type: ADME, organism-based; conditions: in vivo
How it was run: (§3)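 Male Sprague–Dawley rats dosed with 1 at 5 mg/kg i.v. (vehicle 5% DMSO, 2% F68, 93% saline) or 25 mg/kg p.o. (0.5% methylcellulose with 1% Tween 80). Orbital blood sampled at 0.083–24 h, 12 time points. Plasma PK parameters derived. Mean ± SD, n = 3.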

SH-SY5Y [15] = assay: Protection against H2O2-induced apoptosis in human SH-SY5Y cells assessed as late apoptotic cells at 1 uM preincubated for 6 hrs followed by H2O2 addition and measured after 24 hrs by Annexin V-FITC/propidium iodide staining based flow cytometry (reference value: 77.5%); assay type: functional
[16] = Cmax in Sprague-Dawley rat at 25 mg/kg, po by LC-MS/MS analysis; assay type: ADME, organism-based; set-up: dose 25 mg/kg, route oral; conditions: in vivo; how it was run: as §3
[17] = AUC (0 to infinity) in Sprague-Dawley rat at 5 mg/kg, iv by LC-MS/MS analysis; assay type: ADME, organism-based; set-up: dose 5 mg/kg, route intravenous, time infinity; conditions: in vivo
How it was run: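 Single intravenous 5 mg/kg dose in 5% DMSO + 2% F68 + 93% saline to male Sprague–Dawley rats (n = 3). Orbital blood samples (100-200 μL) were taken at 12 points over 24 h (0.083 to 24 h). AUC0-∞ was derived from the plasma concentration–time curve and given as mean ± SD.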

SH-SY5Y [18] = assay: Protection against H2O2-induced apoptosis in human SH-SY5Y cells assessed as improvement in nuclear fragmentation at 1 to 10 uM preincubated for 6 hrs followed by H2O2 addition and measured after 24 hrs by Hoechst 33342 staining based inverted microscopic analysis; assay type: functional, cell-based
How it was run: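 Hoechst 33342 nuclear staining after pretreatment and 600 μM H₂O₂. Nuclear fragmentation and DNA condensation were scored visually.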

[19] = MRT in Sprague-Dawley rat at 5 mg/kg, iv by LC-MS/MS analysis; assay type: ADME, organism-based; conditions: in vivo; how it was run: as §3
Mus musculus [20] = assay: Anti-parkinson's activity in MPTP-induced C57Bl/6 mouse model of Parkinson's disease assessed as reduction in MDA level in striatum administered intragastrically pretreated for 10 days followed by MPTP challenge measured 10 days post MPTP addition by thiobarbituric acid method; assay type: functional, organism-based; how it was run: as §2
Mus musculus [21] = assay: Anti-parkinson's activity in MPTP-induced C57Bl/6 mouse model of Parkinson's disease assessed as increase in SOD activity in striatum administered intragastrically pretreated for 10 days followed by MPTP challenge measured 10 days post MPTP addition by xanthine oxidase method; assay type: functional, organism-based; how it was run: as §2

## COC(=O)[C@H](Cc1ccccc1)NC(=O)/C=C/c1ccc(O)c(O)c1 [N-CAFFEOYL-PHENYLALANINE METHYL ESTER]
[1]
  Vdss: 5.98 L/kg
SH-SY5Y [2]
  Activity: 269.12 U/L
Mus musculus [3]
  Activity: Dose-dependent effect
SH-SY5Y [4]
  Activity: Dose-dependent effect
[5]
  Activity: Active
SH-SY5Y [6]
  Activity: 6.3%
SH-SY5Y [7]
  viability at 10 µM: 89.8%
SH-SY5Y [8]
  Activity: Active
SH-SY5Y [9]
  Activity: Dose-dependent effect
SH-SY5Y [10]
  Activity: 4.3%
SH-SY5Y [11]
  Activity: 1.1%
Mus musculus [12]
  Activity: Active
[13]
  bioavailability: 15.2%
[14]
  half-life: 0.85 h
SH-SY5Y [15]
  Activity: 17.8%
[16]
  Cmax: 808 ng/mL
[17]
  AUC(0-inf): 3270 ng·h/mL
SH-SY5Y [18]
  Activity: Active
[19]
  MRT: 1.45 h
Mus musculus [20]
  Activity: Dose-dependent effect
Mus musculus [21]
  Activity: Dose-dependent effect
